Assay results as given in publication PMC11190929 (ACS Omega, 2024).
pIC50, pKd: −log10 of the molar value.

Legend:
MARK4 [1] = molecular target: T1, MARK4 (Homo sapiens, UniProt Q96L34); experiment: Fluorescence binding studies; conditions: for KSV: Stern-Volmer
T1 sequence (Q96L34 59-368): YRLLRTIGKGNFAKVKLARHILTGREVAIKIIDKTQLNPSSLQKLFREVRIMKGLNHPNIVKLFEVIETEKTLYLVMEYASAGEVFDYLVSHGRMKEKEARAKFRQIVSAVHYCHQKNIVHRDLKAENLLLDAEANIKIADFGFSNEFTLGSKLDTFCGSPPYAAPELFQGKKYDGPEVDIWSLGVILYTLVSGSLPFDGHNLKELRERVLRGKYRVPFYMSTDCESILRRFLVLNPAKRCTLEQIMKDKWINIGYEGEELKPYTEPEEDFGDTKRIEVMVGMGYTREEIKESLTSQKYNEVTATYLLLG
Summary of the method: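 Intrinsic fluorescence of recombinant MARK4 (4 μM) titrated with test compound at 0–15 μM. Excitation 280 nm, emission 300–400 nm, slit 10 nm, medium response. Quenching data fitted to the Stern–Volmer and modified Stern–Volmer equations to give binding constant Ka and number of binding sites n.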

MARK4 [2] = molecular target: T1, MARK4; experiment: ATPase enzyme inhibition assay; type: biochemical; conditions: for ATPase activity of MARK4: in the presence of compound
Summary of the method: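 MARK4 (residues 59–368), expressed in E. coli M15 and purified, at 6 μM with 20 μM ATP in 20 mM Tris pH 8.0. Incubated with test compound (0–120 μM) at 25 °C for 10–15 min. Phosphate detected with Biomol Green malachite-green reagent, absorbance 620 nm. IC50 computed with an online calculator.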

[3] = test system: tau phosphorylation in SH-SY5Y cells; experiment: Tau-phosphorylation assay; type: cell-based, human; conditions: compound at its enzyme IC50 concentration, 24 h
Summary of the method: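 SH-SY5Y neuroblastoma cells kept in 1:1 Eagle's MEM/F12 and plated in six-well plates, then incubated with test compound for 24 h. Cells were trypsinized, fixed and rinsed, then labelled with an anti-phospho-tau primary and an Alexa-647 conjugated secondary antibody. After washing and resuspension in FACS buffer, cells were analysed by flow cytometry.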

C3A cells [4] = experiment: Cell viability; type: cell-based; conditions: Homo sapiens, 72 h, read-out: IC50 (cell viability)
Summary of the method: (§1)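 Cells grown in Eagle's MEM with 10% FBS and 1% penicillin/streptomycin, seeded at 2000–3000 cells/well and left overnight. Treated with test compound 0–200 μM for 48–72 h. PrestoBlue HS (resazurin) added for about 45 min, fluorescence read at 560/590 nm. Percent viability relative to vehicle control plotted against dose.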

SNU-475 cells [5] = experiment: Cell viability; type: cell-based; conditions: Homo sapiens, SNU-475, 72 h, read-out: IC50 (cell viability)
Summary of the method: as §1

C3A cells [6] = experiment: Transwell cell migration assay, C3A; type: cell-based, human; conditions: 1/2 IC50, 24 h, vs vehicle control
Summary of the method: (§2)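 Serum-starved cells treated with test compound or vehicle for 24 h, then 50 × 10^3 cells/well placed in serum-free medium in the upper Boyden chamber (8.0 μm PET membrane). Lower chamber held complete medium with 10% FBS. Next day, non-migrated cells were swabbed off. Migrated cells were methanol-fixed, stained with 0.4% crystal violet in 25% methanol, and counted in 4–5 random fields.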

SNU-475 cells [7] = experiment: Annexin-V/PI staining; type: cell-based, human; conditions: SNU-475, annexin-V/PI
Summary of the method: (§3)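 Cells were exposed to test compound or vehicle for 72 h, then trypsinized and washed 2–3 times in sterile PBS. They were stained with PI and Cy5-labelled annexin-V and analysed by flow cytometry. Positive cells were quantified from n = 3 biological replicates, with a t test against vehicle.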

C3A cells [8] = experiment: Annexin-V/PI staining; type: cell-based, human
Summary of the method: as §3

SNU-475 cells [9] = experiment: Transwell cell migration assay, SNU-475; type: cell-based, human; conditions: SNU-475, 1/2 IC50, 24 h, vs vehicle control
Summary of the method: as §2

HEK293 cells = experiment: Cytotoxicity on noncancerous HEK293 cells; type: cell-based, human; conditions: up to 200 μM
Summary of the method: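 HEK293 cells in RPMI 1640 medium, seeded at 2000–3000 cells/well and allowed to grow overnight. Exposed to test compound over 0–200 μM for 48–72 h. Resazurin-based PrestoBlue HS reagent applied about 45 min, fluorescence measured at excitation 560/emission 590 nm. Viability expressed as percent of vehicle control across doses.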

[10] = fluorescence quenching, modified Stern-Volmer

| Compound | pKd (MARK4 [1]) | KSV (MARK4 [1]; fluorescence quenching) | n (number of binding sites) (MARK4 [1]; [10]) | ATPase activity of MARK4 (MARK4 [2]) | also measured |
| --- | --- | --- | --- | --- | --- |
| COc1cc(C(=O)N/N=C2\C(=O)Nc3ccc(Br)cc32)ccc1O [VI-7, (Z)-N′-(5-Bromo-2-oxoindolin-3-ylidene)-4-hydroxy-3-methoxybenzohydrazide] | 5.52 | 1.7 × 10^5 M^–1 | 1.067 |  |  |
| COc1cc(C(=O)N/N=C2\C(=O)Nc3cc(Cl)ccc32)ccc1O [VI-4, (Z)-N′-(6-Chloro-2-oxoindolin-3-ylidene)-4-hydroxy-3-methoxybenzohydrazide] | 5.95 | 1.8 × 10^5 M^–1 | 1.141 |  |  |
| COc1cc(C(=O)N/N=C2\C(=O)Nc3c2cccc3[N+](=O)[O-])ccc1O [VI-8, (Z)-4-Hydroxy-3-methoxy-N′-(7-nitro-2-oxoindolin-3-ylidene)benzohydrazide] | 4.12 | 0.6 × 10^5 M^–1 | 0.8606 |  |  |
| COc1cc(C(=O)N/N=C2\C(=O)Nc3ccc(Cl)cc32)ccc1O [VI-6, (Z)-N′-(5-Chloro-2-oxoindolin-3-ylidene)-4-hydroxy-3-methoxybenzohydrazide] | 5.80 | 1.4 × 10^5 M^–1 | 1.135 |  |  |
| COc1cc(C(=O)N/N=C2\C(=O)Nc3cc(Cl)c(F)cc32)ccc1O [VI-10, (Z)-N′-(6-Chloro-5-fluoro-2-oxoindolin-3-ylidene)-4-hydroxy-3-methoxybenzohydrazide] | 4.90 | 0.8 × 10^5 M^–1 | 1.006 |  |  |
| COc1cc(C(=O)N/N=C2\C(=O)Nc3c(C)cc(C)cc32)ccc1O [VI-5, (Z)-N′-(5,7-Dimethyl-2-oxoindolin-3-ylidene)-4-hydroxy-3-methoxybenzohydrazide] | 4.40 | 1.0 × 10^5 M^–1 | 0.8404 | decreased considerably |  |
| COc1cc(C(=O)N/N=C2\C(=O)Nc3c(Cl)cccc32)ccc1O [VI-9, (Z)-N′-(7-Chloro-2-oxoindolin-3-ylidene)-4-hydroxy-3-methoxybenzohydrazide] | 5.17 | 1.0 × 10^5 M^–1 | 1.047 | decreased considerably | Tau phosphorylation [3]: decreased the tau phosphorylation; pIC50 (C3A cells [4]): 5.16; pIC50 (SNU-475 cells [5]): 5.36; Cell migration (C3A cells [6]): significantly decreased the migration; Apoptosis induction (SNU-475 cells [7]): strongly promote early apoptosis; Apoptosis induction (C3A cells [8]): strongly promote early apoptosis; Cell migration (SNU-475 cells [9]): significantly decreased the migration; pIC50 (MARK4 [2]): 5.15; Cytotoxicity on noncancerous HEK293 cells (HEK293 cells): did not exhibit cytotoxicity |
| (Z)-N′-(6-Fluoro-2-oxoindolin-3-ylidene)-4-hydroxy-3-methoxybenzohydrazide [VI-11] |  | 1.4 × 10^5 M^–1 | 1.015 |  | Ka (binding constant) (MARK4 [1]; fluorescence quenching, modified Stern-Volmer, excitation 280 nm): 1.56 × 10^5 M^–1 |

Now from value to compound, other results behind:

| pKd (MARK4 [1]) | KSV (MARK4 [1]; fluorescence quenching) | n (number of binding sites) (MARK4 [1]; [10]) | ATPase activity of MARK4 (MARK4 [2]) | Compound | also measured |
| --- | --- | --- | --- | --- | --- |
| 7.35 | 3.8 × 10^5 M^–1 | 1.367 | decreased considerably | COc1ccc2c(c1)/C(=N/NC(=O)c1ccc(O)c(OC)c1)C(=O)N2 [VI-3, (Z)-4-Hydroxy-3-methoxy-N′-(5-methoxy-2-oxoindolin-3-ylidene)benzohydrazide] |  |
| 6.13 | 1.8 × 10^5 M^–1 | 1.199 |  | COc1cc(C(=O)N/N=C2\C(=O)Nc3cc(F)ccc32)ccc1O [VI-14, (Z)-N′-(6-Fluoro-2-oxoindolin-3-ylidene)-4-hydroxy-3-methoxybenzohydrazide] |  |
| 7.43 | 0.8 × 10^5 M^–1 | 1.517 |  | COc1ccc2c(c1)NC(=O)/C2=N\NC(=O)c1ccc(O)c(OC)c1 [VI-13, (Z)-4-Hydroxy-3-methoxy-N′-(6-methoxy-2-oxoindolin-3-ylidene)benzohydrazide] |  |
| 6.14 | 3.7 × 10^5 M^–1 | 1.145 | decreased considerably | COc1cc(C(=O)N/N=C2\C(=O)Nc3ccc(C)cc32)ccc1O [VI-2, (Z)-4-Hydroxy-3-methoxy-N′-(5-methyl-2-oxoindolin-3-ylidene)benzohydrazide] |  |
| 6.75 | 3.9 × 10^5 M^–1 | 1.241 |  | COc1cc(C(=O)N/N=C2\C(=O)Nc3ccccc32)ccc1O [VI-1, (Z)-4-Hydroxy-3-methoxy-N′-(2-oxoindolin-3-ylidene)benzohydrazide] |  |
